The record followed here is ChEMBL document CHEMBL4732095, “Novel naphthylamide derivatives as dual-target antifungal inhibitors: Design, synthesis and biological evaluation” (Eur J Med Chem, 2021).

Common to all, as to format: functional
For assay [1], the system named is Nakaseomyces glabratus. In words: Antifungal activity against Candida glabrata ATCC 0001 assessed as inhibition of microbial growth by NCCLS protocol based method. The essentials:
(§1)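 Broth MIC50 determined following NCCLS guidelines in Sabouraud medium, with fungal suspension in 24-well format. Compound tested at 0.0625, 0.125, 0.5, 1, 2, 4, 8 and 16 μg/mL. Plates cultured statically at 35 °C. MIC50 is the lowest concentration giving 50% growth inhibition. Naftifine and fluconazole served as positive controls.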

Assay [2] has as its system Aspergillus fumigatus. In words: Antifungal activity against Aspergillus fumigatus KM8001 assessed as inhibition of microbial growth by NCCLS protocol based method. The essentials: as §1
In assay [3] the test system is Pichia kudriavzevii. Briefly: Antifungal activity against Candida krusei ATCC 6258 assessed as inhibition of microbial growth by NCCLS protocol based method. The essentials: as §1
Assay [4] deals with Candida tropicalis. Briefly: Antifungal activity against Candida tropicalis ATCC 1369 assessed as inhibition of microbial growth by NCCLS protocol based method. The essentials:
as §1

Assay [5] concerns Candida albicans. Briefly: Antifungal activity against Candida albicans ATCC 10231 assessed as inhibition of microbial growth by NCCLS protocol based method. The essentials: as §1

Each structure is given as a SMILES string.

The term MIC50 denotes the lowest concentration that inhibits either 50% of growth or 50% of the strains tested, depending on the study. On to `O=C(NC(Cn1ccnc1)C(=O)NCc1ccncc1)c1cccc2ccccc12` (stereo not given), for which the MIC50 worked out at 0.5 µg/mL in assay [1]; 8 µg/mL in assay [2]; 0.5 µg/mL in assay [3]; 0.25 µg/mL in assay [4]; 0.25 µg/mL in assay [5].
As for `O=C(NC(Cn1ccnc1)C(=O)NCc1ccccc1)c1ccc2ccccc2c1` (stereo not given), the MIC50 is 1 µg/mL in assay [1]; above 16 µg/mL in assay [2]; 1 µg/mL in assay [3]; 0.5 µg/mL in assay [4]; 0.5 µg/mL in assay [5].
As for `CN(CC(=O)Nc1cccnc1)C(=O)c1cccc2ccccc12`, the MIC50 in assay [1] was 0.25 µg/mL; in assay [2], above 16 µg/mL; in assay [3], 0.5 µg/mL; in assay [4] it was 0.25 µg/mL; in assay [5], 0.25 µg/mL.
In the case of `CC(NC(=O)c1ccc2ccccc2c1)C(=O)NC(Cn1ccnc1)C(=O)c1ccccc1` (stereo not given), the MIC50 in assay [1] turned out to be 0.5 µg/mL; in assay [2], 8 µg/mL; in assay [3] it was 0.25 µg/mL; in assay [4], 0.125 µg/mL; in assay [5], 0.25 µg/mL.
As to `O=C(CNC(=O)c1cccc2ccccc12)NC(Cn1ccnc1)C(=O)c1ccccc1` (stereo not given), the MIC50 in assay [1] was determined as 0.25 µg/mL; in assay [2], 8 µg/mL; in assay [3] it was 0.5 µg/mL; in assay [4], 0.125 µg/mL; in assay [5], 0.25 µg/mL.
On to `O=C(CNC(=O)c1ccc2ccccc2c1)NC(Cn1ccnc1)C(=O)c1ccccc1` (stereo not given), for which the MIC50 in assay [1] was 1 µg/mL; in assay [2] it was above 16 µg/mL; in assay [3], 0.5 µg/mL; in assay [4], 0.25 µg/mL; in assay [5] it was 0.25 µg/mL.
With `CN(CC(=O)NCc1cccnc1)C(=O)c1ccc2ccccc2c1`, the MIC50 is 0.5 µg/mL in assay [1]; above 16 µg/mL in assay [2]; 0.25 µg/mL in assay [3]; 0.25 µg/mL in assay [4]; 0.5 µg/mL in assay [5].
`Cc1ccc(NC(=O)C(Cn2ccnc2)NC(=O)c2ccc3ccccc3c2)cc1` (stereo not given): the MIC50 in assay [1] was determined as 0.25 µg/mL; in assay [2], 8 µg/mL; in assay [3], 0.25 µg/mL; in assay [4], 0.25 µg/mL; in assay [5], 0.125 µg/mL.
As for `Cc1ccc(NC(=O)C(Cn2ccnc2)NC(=O)c2cccc3ccccc23)cc1` (stereo not given), the MIC50 was 0.25 µg/mL in assay [1]; above 16 µg/mL in assay [2]; 0.5 µg/mL in assay [3]; 0.5 µg/mL in assay [4]; 0.25 µg/mL in assay [5].
Regarding `CC(C)C(NC(=O)c1ccc2ccccc2c1)C(=O)NC(Cn1ccnc1)C(=O)c1ccccc1` (stereo not given), the MIC50 in assay [1] is 1 µg/mL; in assay [2], above 16 µg/mL; in assay [3] it was 1 µg/mL; in assay [4], 0.5 µg/mL; in assay [5], 0.5 µg/mL.
`O=C(NC(Cn1ccnc1)C(=O)NC1CCCC1)c1ccc2ccccc2c1` (stereo not given): the MIC50 in assay [1] is 0.25 µg/mL; in assay [2], 8 µg/mL; in assay [3], 1 µg/mL; in assay [4], 0.5 µg/mL; in assay [5], 0.25 µg/mL.
In the case of `CN(CC(=O)Nc1ccncc1)C(=O)c1ccc2ccccc2c1`, the MIC50 in assay [1] was found to be 0.5 µg/mL; in assay [2], 8 µg/mL; in assay [3] it was 1 µg/mL; in assay [4], 0.25 µg/mL; in assay [5], 0.25 µg/mL.
Turning to `O=C(NC(Cn1ccnc1)C(=O)NCc1ccccc1)c1cccc2ccccc12` (stereo not given), the MIC50 in assay [1] is 0.5 µg/mL; in assay [2], 8 µg/mL; in assay [3], 1 µg/mL; in assay [4], 0.25 µg/mL; in assay [5], 0.5 µg/mL.
With `CN(CC(=O)NCc1cccnc1)C(=O)c1cccc2ccccc12`, the MIC50 is 2 µg/mL in assay [1]; above 16 µg/mL in assay [2]; 0.5 µg/mL in assay [3]; 0.25 µg/mL in assay [4]; 0.5 µg/mL in assay [5].
As for `CN(CC(=O)NCc1ccncc1)C(=O)c1cccc2ccccc12`, the MIC50 was found to be 1 µg/mL in assay [1]; 8 µg/mL in assay [2]; 2 µg/mL in assay [3]; 0.5 µg/mL in assay [4]; 1 µg/mL in assay [5].
